In ChEMBL document CHEMBL1125920, “Synthesis and biological activity of 5-alkyl-1,7,8-trisubstituted-6-fluoroquinoline-3-carboxylic acids” (1991) one finds Ratio, MIC and DNA cleavage data, which are given here for nine molecules.

The nature of experiment [1]: MIC ratio measured as the mean MICs of gram-positive bacteria. Format: functional. In short, it runs like this:
(§1)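 Geometric mean of the MICs (µg/mL) over the Gram-negative or the Gram-positive strains of the 10-organism microtitration panel, calculated separately for each class.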

The test system of a further experiment is Streptococcus pyogenes. In words: Antibacterial activity was determined against gram positive organism, Streptococcus pyogenes (C203). The class given is functional. An outline of the steps:
(§2)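 MIC by standard microtitration against a panel of 10 representative Gram-negative and Gram-positive organisms; values reported in µg/mL.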

Experiment [2] deals with Staphylococcus aureus. The experiment is described as follows: Antibacterial activity was determined against gram positive organism, Staphylococcus aureus (UC76). Format: functional. An outline of the steps:
as §2

Experiment [3] relates to Staphylococcus aureus. In words: Antibacterial activity was determined against gram positive organism, Staphylococcus aureus (H228). The class given is functional. In short, it runs like this: as §2
The next experiment concerns Pseudomonas aeruginosa. In words: Antibacterial activity was determined against gram negative organism, Pseudomonas aeruginosa (UI-18). The class given is functional. In short, it runs like this: as §2
Another experiment deals with Escherichia coli. The experiment is described as follows: Antibacterial activity was determined against gram negative organism, E. coli(vogel). The class given is functional. In short, it runs like this:
as §2

The next experiment relates to Klebsiella pneumoniae. The experiment is described as follows: Antibacterial activity was determined against gram negative organism, K. pneumoniae (MGH-2). Format: functional. An outline of the steps:
as §2

The test system of the next experiment is Bacteria. The experiment is described as follows: Antibacterial activity was determined against gram negative organism, Providencia rettgeri. (M1771). Format: functional. An outline of the steps: as §2
The next experiment has as its system Enterococcus faecalis. In words: Antibacterial activity was determined against gram positive organism, Streptococcus faecalis (MGH-2). Format: functional. In short, it runs like this:
as §2

For another experiment, the system named is Enterobacter cloacae. The experiment is described as follows: Antibacterial activity against gram negative organism, […] (MA2646). The class given is functional.
The nature of experiment [4]: MIC ratio measured as the mean MICs of gram-negative bacteria. Format: functional. In short, it runs like this:
as §1

Another experiment relates to Streptococcus pneumoniae. In words: Antibacterial activity was determined against gram positive organism, Streptococcus pneumoniae (SV-1). Format: functional. In short, it runs like this: as §2
Experiment [5] deals with DNA gyrase (Escherichia coli) (UniProt P0AES6+P0AES4).

≈ marks a conversion by molar mass, not a printed value.

As usually defined, the MIC is the lowest concentration that inhibits growth of the organism. A low value points to greater potency. As to `CCNCC1CCN(c2cc3c(cc2F)c(=O)c(C(=O)O)cn3-c2ccc(F)cc2F)C1` (configuration not stated), the Ratio in [1] turned out to be 0.087; in [4], 0.79. Further, the MIC is 0.1 µg/mL (≈ 0.224 µM) against Streptococcus pyogenes; 0.025 µg/mL (≈ 0.0561 µM) in the experiment on Staphylococcus aureus [2]; 0.1 µg/mL (≈ 0.224 µM) in the experiment on Staphylococcus aureus [3]; 3.1 µg/mL (≈ 6.96 µM) in the experiment on Pseudomonas aeruginosa; 0.2 µg/mL (≈ 0.449 µM) with Escherichia coli; 0.8 µg/mL (≈ 1.8 µM) against Klebsiella pneumoniae. Further, the MIC was found to be 1.6 µg/mL (≈ 3.59 µM) in the experiment on Bacteria, 0.2 µg/mL (≈ 0.449 µM) against Enterococcus faecalis, 0.4 µg/mL (≈ 0.898 µM) in the experiment with Enterobacter cloacae and 0.1 µg/mL (≈ 0.224 µM) with Streptococcus pneumoniae.

Regarding `CCNCC1CCN(c2cc3c(cc2F)c(=O)c(C(=O)O)cn3CC)C1` (configuration not stated), the Ratio in experiment [1] worked out at 0.15; in [4], 0.6. The MIC against Streptococcus pyogenes was 0.1 µg/mL (≈ 0.277 µM); with Staphylococcus aureus [2], 0.1 µg/mL (≈ 0.277 µM); against Staphylococcus aureus [3], 0.2 µg/mL (≈ 0.553 µM); in the experiment on Pseudomonas aeruginosa, 3.1 µg/mL (≈ 8.58 µM); in the experiment with Escherichia coli it was 0.1 µg/mL (≈ 0.277 µM); in the experiment with Klebsiella pneumoniae, 0.4 µg/mL (≈ 1.11 µM). In addition, the MIC against Bacteria was determined as 1.6 µg/mL (≈ 4.43 µM); in the experiment with Enterococcus faecalis it was 0.2 µg/mL (≈ 0.553 µM); in the experiment with Enterobacter cloacae, 0.4 µg/mL (≈ 1.11 µM); against Streptococcus pneumoniae, 0.2 µg/mL (≈ 0.553 µM). Further, the DNA cleavage in experiment [5] was 2.5 µg/mL.

For the molecule `CCc1c(F)c(N2CCNCC2)cc2c1c(=O)c(C(=O)O)cn2C1CC1`, the results for the Ratio in [1] and in experiment [4] were 16.2 and 1.91, respectively. Further, the MIC against Streptococcus pyogenes worked out at 25 µg/mL (≈ 69.6 µM); against Staphylococcus aureus [2] it was 6.3 µg/mL (≈ 17.5 µM); against Staphylococcus aureus [3], 25 µg/mL (≈ 69.6 µM); in the experiment on Pseudomonas aeruginosa it was 12.5 µg/mL (≈ 34.8 µM); with Escherichia coli, 0.4 µg/mL (≈ 1.11 µM); against Klebsiella pneumoniae, 1.6 µg/mL (≈ 4.45 µM). Further, the MIC against Bacteria is 6.3 µg/mL (≈ 17.5 µM); in the experiment with Enterococcus faecalis it was greater than 25 µg/mL; against Enterobacter cloacae it was 0.8 µg/mL (≈ 2.23 µM); against Streptococcus pneumoniae it was 12.5 µg/mL (≈ 34.8 µM).

With `CCn1cc(C(=O)O)c(=O)c2cc(F)c(N3CCNCC3)cc21` [NORFLOXACIN], the Ratio in experiment [1] is 0.61; in experiment [4], 0.057. The DNA cleavage in experiment [5] came to 1 µg/mL. Besides, the MIC in the experiment on Bacteria was 0.025 µg/mL (≈ 0.0783 µM).

For the molecule `Cc1c(F)c(N2CCNCC2)c(Cl)c2c1c(=O)c(C(=O)O)cn2C1CC1`, the Ratio in [1] and in [4] was 0.087 each time. Moreover, the MIC in the experiment on Streptococcus pyogenes turned out to be 0.2 µg/mL (≈ 0.527 µM); in the experiment with Staphylococcus aureus [2], 0.025 µg/mL (≈ 0.0658 µM); with Staphylococcus aureus [3], 0.05 µg/mL (≈ 0.132 µM); against Pseudomonas aeruginosa, 0.2 µg/mL (≈ 0.527 µM); with Escherichia coli it was 0.025 µg/mL (≈ 0.0658 µM); against Klebsiella pneumoniae, 0.1 µg/mL (≈ 0.263 µM). Besides, the MIC in the experiment with Bacteria turned out to be 0.2 µg/mL (≈ 0.527 µM); against Enterococcus faecalis, 0.2 µg/mL (≈ 0.527 µM); with Enterobacter cloacae, 0.05 µg/mL (≈ 0.132 µM); in the experiment on Streptococcus pneumoniae, 0.1 µg/mL (≈ 0.263 µM). The DNA cleavage in experiment [5] was found to be 1.5 µg/mL.

On to `CCn1cc(C(=O)O)c(=O)c2c(C)c(F)c(N3CCC(N)C3)cc21` (configuration not stated), for which the Ratio in experiment [1] is 1.38; in [4], 0.69. Further, the MIC is 3.1 µg/mL (≈ 9.3 µM) in the experiment with Streptococcus pyogenes; 0.4 µg/mL (≈ 1.2 µM) in the experiment on Staphylococcus aureus [2]; 1.6 µg/mL (≈ 4.8 µM) against Staphylococcus aureus [3]; 3.1 µg/mL (≈ 9.3 µM) in the experiment on Pseudomonas aeruginosa; 0.2 µg/mL (≈ 0.6 µM) against Escherichia coli; 0.8 µg/mL (≈ 2.4 µM) with Klebsiella pneumoniae. Further, the MIC came to 1.6 µg/mL (≈ 4.8 µM) in the experiment with Bacteria, 1.6 µg/mL (≈ 4.8 µM) in the experiment with Enterococcus faecalis, 0.2 µg/mL (≈ 0.6 µM) with Enterobacter cloacae and 1.6 µg/mL (≈ 4.8 µM) against Streptococcus pneumoniae. This molecule registered a DNA cleavage in experiment [5] of 6.3 µg/mL.

For `CC1(CN)CCN(c2c(F)cc3c(=O)c(C(=O)O)cn(C4CC4)c3c2F)C1` (configuration not stated), the Ratio in experiment [1] stood at 0.095; in [4] it was 0.1. Besides, the MIC stood at 0.025 µg/mL (≈ 0.0662 µM) in the experiment with Streptococcus pyogenes; 0.003 µg/mL (≈ 0.00795 µM) with Staphylococcus aureus [2]; 0.05 µg/mL (≈ 0.132 µM) against Escherichia coli; 0.1 µg/mL (≈ 0.265 µM) against Klebsiella pneumoniae; 0.2 µg/mL (≈ 0.53 µM) in the experiment with Bacteria; 0.013 µg/mL (≈ 0.0344 µM) in the experiment with Enterococcus faecalis. In addition, the MIC with Enterobacter cloacae stood at 0.025 µg/mL (≈ 0.0662 µM); against Streptococcus pneumoniae it was 0.006 µg/mL (≈ 0.0159 µM). In experiment [5], this molecule returned a DNA cleavage of 2.6 µg/mL.

For the molecule `NC1CCN(c2cc3c(cc2F)c(=O)c(C(=O)O)cn3-c2ccc(F)cc2F)C1` (configuration not stated), the Ratio in [1] is 0.033; in [4] it was 0.076. Moreover, the MIC is 0.025 µg/mL (≈ 0.062 µM) in the experiment with Streptococcus pyogenes; 0.013 µg/mL (≈ 0.0322 µM) against Staphylococcus aureus [2]; 0.05 µg/mL (≈ 0.124 µM) in the experiment on Staphylococcus aureus [3]; 0.4 µg/mL (≈ 0.992 µM) against Pseudomonas aeruginosa; 0.025 µg/mL (≈ 0.062 µM) in the experiment on Escherichia coli; 0.05 µg/mL (≈ 0.124 µM) with Klebsiella pneumoniae. The MIC against Bacteria was 0.1 µg/mL (≈ 0.248 µM); with Enterococcus faecalis it was 0.1 µg/mL (≈ 0.248 µM); against Enterobacter cloacae, 0.05 µg/mL (≈ 0.124 µM); against Streptococcus pneumoniae it was 0.025 µg/mL (≈ 0.062 µM).

With `CCc1c(F)c(N2CCC(N)C2)cc2c1c(=O)c(C(=O)O)cn2C1CC1` (configuration not stated), the Ratio in [1] is 5.45; in experiment [4] it was 2.09. In addition, the minimum inhibitory concentration (MIC) against Streptococcus pyogenes came to 3.1 µg/mL (≈ 8.63 µM); in the experiment on Staphylococcus aureus [2], 3.1 µg/mL (≈ 8.63 µM); in the experiment on Staphylococcus aureus [3], 12.5 µg/mL (≈ 34.8 µM); against Pseudomonas aeruginosa, 12.5 µg/mL (≈ 34.8 µM); against Escherichia coli, 0.4 µg/mL (≈ 1.11 µM); in the experiment on Klebsiella pneumoniae, 1.6 µg/mL (≈ 4.45 µM). Further, the MIC in the experiment on Bacteria was determined as 6.3 µg/mL (≈ 17.5 µM); with Enterococcus faecalis, 25 µg/mL (≈ 69.6 µM); against Enterobacter cloacae, 0.8 µg/mL (≈ 2.23 µM); in the experiment with Streptococcus pneumoniae it was 1.6 µg/mL (≈ 4.45 µM).
